Consider 5 molecules from ChEMBL document CHEMBL2417459, “Chrysophaentins are competitive inhibitors of FtsZ and inhibit Z-ring formation in live bacteria” (Bioorg Med Chem, 2013).

SMILES strings stand for the structures. Values after ≈ are worked out from the molar mass of the structure shown. Active and inactive are the calls of the source. The rule behind the calls is not given here.

By IC50 is commonly meant the concentration that gives 50% inhibition. A word on the MIC50: it is the lowest concentration that inhibits either 50% of growth or 50% of the strains tested, depending on the study.

The test system of test [1] is Escherichia coli. Nature of the test: Inhibition of C-terminal YFP-fused Escherichia coli FtsZ cloned in Escherichia coli envA1 assessed as mislocalization of protein throughout cell at 120 uM after 30 to 60 mins by fluorescence microscopic analysis. Summed up:
(§1)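 envA1 carrying arabinose-inducible pFtsZ-YFP grown in LB with 20 µg/mL chloramphenicol at 37 °C to OD600 ~0.2, then induced with 0.4% L-arabinose for 30 min. Cells washed in PBS/tetracycline and resuspended in LB. 1 mL aliquots treated in 1% MeOH or 1% DMSO for 30 or 60 min. Imaged by confocal fluorescence (ex 488, em 558) plus DIC, 100× objective.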

Test [2] deals with Escherichia coli. Put plainly: Inhibition of C-terminal YFP-fused Escherichia coli FtsZ cloned in Escherichia coli envA1 assessed as mislocalization of protein in polar region at 4.9 uM after 30 to 60 mins by fluorescence microscopic analysis. Summed up:
as §1

Test [3] concerns Escherichia coli. Nature of the test: Inhibition of recombinant Escherichia coli FtsZ GTPase activity expressed in Escherichia coli BL21 (DE3) assessed as production of inorganic phosphate up to 600 uM after 10 mins by malachite green-phosphomolybdate colorimetric assay in presence of triton X-100. Summed up:
(§2)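 Recombinant EcFtsZ, purified by ammonium sulfate precipitation, ion exchange and gel filtration, used at 2 µM with 0.25 mM GTP in 50 mM MES pH 6.0, 100 mM KCl, 5 mM MgCl2. Incubated 10 min at 23 °C with serially diluted inhibitor. Pi read at 635 nm by malachite green-phosphomolybdate against a standard curve to give IC50. Triton X-100 at 0.01% where stated.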

For test [4], the target named is T1, Cell division protein FtsZ (Staphylococcus aureus) (UniProt P0A031).
T1 sequence (whole entry): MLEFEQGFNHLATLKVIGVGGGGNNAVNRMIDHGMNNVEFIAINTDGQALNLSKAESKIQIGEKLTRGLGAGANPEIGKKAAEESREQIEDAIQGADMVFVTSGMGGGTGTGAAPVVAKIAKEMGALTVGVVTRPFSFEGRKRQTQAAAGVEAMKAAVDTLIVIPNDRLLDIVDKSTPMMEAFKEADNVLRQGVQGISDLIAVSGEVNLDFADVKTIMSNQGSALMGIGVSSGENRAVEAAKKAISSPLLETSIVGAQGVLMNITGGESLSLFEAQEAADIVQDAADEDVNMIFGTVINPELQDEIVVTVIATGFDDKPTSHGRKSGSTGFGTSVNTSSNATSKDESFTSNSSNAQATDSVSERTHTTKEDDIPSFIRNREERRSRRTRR
Nature of the test: Inhibition of recombinant Staphylococcus aureus FtsZ GTPase activity expressed in Escherichia coli BL21 (DE3) assessed as production of inorganic phosphate up to 600 uM after 20 mins by malachite green-phosphomolybdate colorimetric assay in presence of triton X-100. Summed up: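 Recombinant SaFtsZ at 6 µM with 0.25 mM GTP in 50 mM MES pH 6.0, 100 mM KCl, 5 mM MgCl2, plus 0.01% Triton X-100. Incubated 20 min at 30 °C with serially diluted inhibitor. Pi measured at 635 nm by malachite green-phosphomolybdate against a standard curve.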

Test [5] concerns Escherichia coli. Nature of the test: Inhibition of C-terminal YFP-fused Escherichia coli FtsZ transformed in Escherichia coli envA1 assessed as Z ring formation at 125 uM after 30 to 60 mins by fluorescence microscopic analysis. Summed up: as §1
Test [6] concerns Escherichia coli. Nature of the test: Inhibition of C-terminal YFP-fused Escherichia coli FtsZ cloned in Escherichia coli envA1 assessed as protein dispersion in from of patches throughout cytoplasm at 125 uM after 30 to 60 mins by fluorescence microscopic analysis. Summed up: as §1
Test [7] is described as follows: Inhibition of recombinant Escherichia coli FtsZ GTPase activity expressed in Escherichia coli BL21 (DE3) assessed as production of inorganic phosphate after 10 mins by malachite green-phosphomolybdate colorimetric assay. Summed up:
as §2

Test [8] has as its target T2, Cell division protein FtsZ (Staphylococcus aureus, UniProt P0A031).
T2 sequence (P0A031 whole entry): T1 sequence (whole entry)
Nature of the test: Inhibition of recombinant Staphylococcus aureus FtsZ GTPase activity expressed in Escherichia coli BL21 (DE3) assessed as production of inorganic phosphate after 20 mins by malachite green-phosphomolybdate colorimetric assay. Summed up: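 SaFtsZ (recombinant; stored at −80 °C in 50 mM Tris pH 7.4, 50 mM KCl, 1 mM EDTA, 10% glycerol), 6 µM, with 0.25 mM GTP in 50 mM MES pH 6.0, 100 mM KCl, 5 mM MgCl₂. Run 20 min at 30 °C with serially diluted inhibitor. Pi read at 635 nm against a standard curve to give IC₅₀. DMSO control up to 8%.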

Test [9] has as its system Escherichia coli. Nature of the test: Antibacterial activity against Escherichia coli K12 C600 envA1 assessed as growth inhibition after 18 hrs by microbroth dilution method. Conditions: envA1, 18 h.
The test system of test [10] is Escherichia coli. Nature of the test: Inhibition of C-terminal RFP-fused Escherichia coli FtsZ cloned in Escherichia coli envA1 assessed as intact red fluorescent Z-ring formation at 680 uM after 30 to 60 mins by fluorescence microscopic analysis. Summed up: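 envA1 carrying arabinose-inducible pFtsZ-tdTomato (pFtsZ-RFP), induced and treated by the same protocol, 680 µM for 30 min. Red fluorescence imaged (ex 555, em 630) alongside the yellow channel and DIC at 30 and 60 min post induction.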

The subject of test [11] is Escherichia coli. Nature of the test: Inhibition of C-terminal YFP-fused Escherichia coli FtsZ cloned in Escherichia coli envA1 assessed as mislocalization of protein throughout cell at 680 uM after 30 mins by fluorescence microscopic analysis. Summed up: as §1
Test [12] concerns the target T3, Cell division protein FtsZ (Bacillus subtilis) (UniProt A5Z1V5).
T3 sequence (whole entry): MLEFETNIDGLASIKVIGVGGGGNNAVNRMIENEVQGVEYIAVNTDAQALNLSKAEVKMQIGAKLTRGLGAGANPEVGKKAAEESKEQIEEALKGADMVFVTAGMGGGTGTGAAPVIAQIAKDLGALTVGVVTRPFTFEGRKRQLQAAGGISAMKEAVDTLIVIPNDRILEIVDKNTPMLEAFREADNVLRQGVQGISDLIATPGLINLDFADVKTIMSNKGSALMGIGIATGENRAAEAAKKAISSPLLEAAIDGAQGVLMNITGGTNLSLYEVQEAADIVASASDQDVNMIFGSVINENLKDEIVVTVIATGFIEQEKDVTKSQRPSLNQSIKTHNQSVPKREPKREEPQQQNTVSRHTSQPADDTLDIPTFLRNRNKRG
Put plainly: Inhibition of Bacillus subtilis SU570 GFP-fused FtsZ assessed as perturbation of Z-ring formation at 12 uM after 60 mins by fluorescence microscopic analysis.

In test [13] the target is T4, Cell division protein FtsZ (Bacillus subtilis, UniProt A5Z1V5).
T4 sequence (A5Z1V5 whole entry): T3 sequence (whole entry)
Put plainly: Inhibition of Bacillus subtilis FtsZ GTPase activity assessed as production of inorganic phosphate measured up to 60 mins by malachite green-phosphomolybdate colorimetric assay.

Test [14] deals with Escherichia coli. Put plainly: Inhibition of C-terminal YFP-fused Escherichia coli FtsZ cloned in Escherichia coli envA1 assessed as protein dispersion in from of patches throughout cytoplasm at 340 uM after 30 to 60 mins by fluorescence microscopic analysis. Summed up: as §1
The subject of test [15] is Escherichia coli. Put plainly: Inhibition of C-terminal YFP-fused Escherichia coli FtsZ cloned in Escherichia coli envA1 assessed as Z ring formation at 340 uM after 30 to 60 mins by fluorescence microscopic analysis. Summed up:
as §1

For test [16], the target named is T3, Cell division protein FtsZ (Bacillus subtilis). Nature of the test: Displacement of [3H]-GTP from Bacillus subtilis FtsZ assessed as equilibrium association constant by scintillation counting assay. Summed up: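 Nucleotide-free B. subtilis FtsZ (70 nM) incubated with 3H-GTP (100 nM) and competitor. FtsZ-bound label measured by co-sedimentation and scintillation counting. 3H-GTP binding constant determined separately. Data fit to a simple competition model.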
A general note: Loss of bound radioactivity is the signal in a displacement assay; it reports binding, not function.

For test [17] the target is unchanged. Nature of the test: Displacement of mant-GTP from Bacillus subtilis FtsZ by fluorescence anisotropy analysis. Summed up: (§3)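 Nucleotide-free B. subtilis FtsZ (380 nM) with mant-GTP (500 nM), titrated with competitor. Displacement read as the change in fluorescence anisotropy and fit by least squares to a simple competition model. GTP (150 µM) served as the displacement control.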

Test [18] has the same target. Nature of the test: Displacement of mant-GTP from Bacillus subtilis FtsZ assessed as equilibrium association constant by fluorescence anisotropy analysis. Summed up: as §3
A general note: Fluorescence polarisation rises when a labelled molecule tumbles more slowly, as on binding a larger partner.

In the case of `CCN(CC)CCNc1nc(/C=C/c2ccc(Cl)cc2)nc2cc3ccccc3cc12`, in test [1], the inhibition result is “Active”.

Regarding `Oc1ccc(Cl)cc1Cc1cc(Cl)cc(Cc2cc(Cl)ccc2O)c1O`, in test [2], the inhibition entry was “Active”.

Turning to `Oc1cc(O)c2c(c1)C/C(Cl)=C\Cc1cc(c(Cl)cc1O)Oc1c(O)cc(cc1O)C/C(Cl)=C\Cc1cc(c(Cl)cc1O)O2`, the inhibition entry in [3], in test [4], in test [5] and in [6] was “Active” each time. In addition, the results for the IC50 in test [7] and in [8] were 9.9 µM and 67 µM, respectively. Besides, the MIC50 in test [9] came to 27 µM (≈ 18.3 µg/mL).

Consider `COc1ccc2cc3[n+](cc2c1OC)CCc1cc2c(cc1-3)OCO2`, for which the inhibition entry in [10] was “inactive”. In addition, the inhibition entry in test [11] is “Active”.

For `COc1cc(C/C=C(/Cl)Cc2cc(O)cc(O)c2)c(OC)cc1Cl`, the inhibition result in test [3], in test [4], in [12], in test [14] and in [15] was “Active” each time. Besides, the IC50 in test [13] came to 70 µM; in [7], 37 µM; in [8] it was 38 µM. For the same molecule, the Ka amounted to 0.87 ×10⁵ /M in [16] and 1.5 ×10⁵ /M in test [18]. Further, the inhibition entry in test [17] was “Dose-dependent effect”. Moreover, the MIC50 in test [9] is 84 µM (≈ 31 µg/mL).
